Source: PubChem (several laboratories)
Shown are actives, neighbours in structure and some others; about 3% of the full set was active somewhere.
Hep lipid drop – modulators of hepatic lipid droplet formation | AML12 mouse hepatocytes, oleate lipid droplets, BODIPY imaging | inhibition, % at 6.5 µM | 0.4% of 240,000 active | AID 1656;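 active = lipid droplet intensity inhibited by at least 50%, with more than 500 cells counted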
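material = mouse AML12 hepatocyte cell line, fixed after treatment | also added = 100 µM oleic acid challenge | doses = compound at 6.5 µM only | schedule = overnight exposure | technique = Image-based BODIPY and DAPI two-channel analysis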
NPR1 activator – GC-A (human) enzyme activation | HEK293 GC-A cells, cGMP TR-FRET, EC30 ANP; 0% at EC30 ANP, 100% saturating ANP | activation, % at 10 µM | 0.14% of 370,000 active; in the data active = activation above about 40%
NR3A LBD binder – modulators (binders) of human NR3A ligand-binding domain; NR3A LBD differential scanning fluorimetry, Tm shift; 0% = protein alone, 100% = glycine-bound protein; Tm shift relative to glycine control, % at 25 µM; 2.5% of 340,000 active; AID 1259313;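 active = melting temperature shift of at least 10% of the positive control shift, at one fixed dose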
aDG glyco act – alpha-DG glycosylation activation. Pro5-aDG cells, alpha-DG glycosylation AlphaScreen (IIH6); 0% Pro5, 100% B10-LARGE cell signal. 0.22% of 360,000 active. AID 624168. activation, % at 10 µM;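 active = activation of at least 8% versus controls, or a plate z-score of at least 8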;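 note: Pro5 are CHO cells carrying HIG-tagged alpha-DG that lacks glycosylation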
NPR2 activator – GC-B (human) receptor activation; HEK293-GC-B cells, CNP EC30, cGMP TR-FRET; 0% at EC30 CNP, 100% saturating CNP; activation, % at 10 µM; 0.11% of 370,000 active;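 active = activation at 10 µM reaching about 35% in either raw or pattern-adjusted values, limit read from the data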
Target sequence (P20594 whole entry, looked up): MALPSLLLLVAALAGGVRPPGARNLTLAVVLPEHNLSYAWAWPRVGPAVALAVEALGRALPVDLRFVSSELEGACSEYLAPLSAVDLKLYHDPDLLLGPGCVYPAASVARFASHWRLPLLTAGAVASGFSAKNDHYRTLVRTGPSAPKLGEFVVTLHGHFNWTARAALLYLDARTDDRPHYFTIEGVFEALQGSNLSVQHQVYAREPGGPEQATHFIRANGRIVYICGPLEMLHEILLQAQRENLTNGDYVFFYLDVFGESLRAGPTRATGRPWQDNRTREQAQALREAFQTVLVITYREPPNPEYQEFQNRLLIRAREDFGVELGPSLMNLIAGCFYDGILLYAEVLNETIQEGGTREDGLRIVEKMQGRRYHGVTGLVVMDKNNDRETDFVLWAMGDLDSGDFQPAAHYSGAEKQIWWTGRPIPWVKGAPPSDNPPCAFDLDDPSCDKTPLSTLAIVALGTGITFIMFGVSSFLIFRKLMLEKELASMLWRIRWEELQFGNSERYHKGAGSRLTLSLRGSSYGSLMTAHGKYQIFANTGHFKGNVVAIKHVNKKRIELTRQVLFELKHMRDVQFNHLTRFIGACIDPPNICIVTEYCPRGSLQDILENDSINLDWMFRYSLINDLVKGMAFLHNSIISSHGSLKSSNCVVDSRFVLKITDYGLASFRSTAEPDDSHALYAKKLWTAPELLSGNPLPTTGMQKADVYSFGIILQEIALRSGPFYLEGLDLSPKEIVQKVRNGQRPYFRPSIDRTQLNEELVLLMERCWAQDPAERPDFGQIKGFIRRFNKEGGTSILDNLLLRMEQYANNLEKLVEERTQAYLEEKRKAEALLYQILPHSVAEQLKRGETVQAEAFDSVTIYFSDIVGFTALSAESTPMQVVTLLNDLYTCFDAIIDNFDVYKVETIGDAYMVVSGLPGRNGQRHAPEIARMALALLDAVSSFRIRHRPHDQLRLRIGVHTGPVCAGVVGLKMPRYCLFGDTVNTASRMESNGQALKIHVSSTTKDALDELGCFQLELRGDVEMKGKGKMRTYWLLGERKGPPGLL
JMJD2C inh – blocks human GASC-1 demethylase activity. 0.069% of 330,000 active. AID 2099. inhibition, % at 2.35 µM. GST-JMJD2C(1-420) H3K9me3 demethylation, DELFIA europium. Q9H3R0;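 active = more than half of a compound's replicate wells show inhibition beyond 50%, single wells judged on their own value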;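 note: signal counts dimethyl H3K9 product captured on neutravidin plate; 0% = median of DMSO wells and 100% = 0.3 times that DMSO median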
* = called active by the depositor; i = inactive; . = no result shown.

SMILES | Hep lipid drop | NPR1 activator | NR3A LBD binder | aDG glyco act | NPR2 activator | JMJD2C inh
CC(C)(C)OC(=O)C[C@H]1C/C=C\C[C@H](CC(=O)N[C@H](CO)Cc2ccccc2)C(=O)N[C@H](Cc2ccccc2)COC1=O | . | 7 | -4 | 0 | 7 | 0
Cn1c(O)c(/C=C2\C=Nc3ccccc32)sc1=Nc1ccc(C(=O)O)cc1 | 10 | 0 | -2 | 0 | -3 | 5
Cc1cccc(C)c1OC1(c2ccccc2)OC(=O)c2ccccc21 (stereo not drawn) | . | -10 | -1 | 0 | -4 | 12
O=C(CSc1ccc(-c2nc3ccccc3[nH]2)cn1)Nc1ccc2c(c1)OCCO2 | 16 | . | 29* | 0 | . | 1
O=C(CSc1nc2ccc(Cl)cc2[nH]1)Nc1ccc2c(c1)CCC2 | -6 | -2 | 21* | 0 | -5 | 7
COc1ccc(C(=O)N2CCC(C)(C(=O)O)C2)c(OC)c1 (stereo not drawn) | . | 3 | . | 0 | 1 | .
COc1ccc(C(=O)OCC(=O)c2c[nH]c3ccccc23)cc1OC | . | 3 | 1 | 1 | -1 | .
COC(=O)c1cn(-c2ccc3c(c2)[C@]2(CC(=O)N(C)C2c2ccccc2)C(=O)N3CC(C)C)nn1 (stereo partly drawn) | . | -2 | . | . | -4 | .
Cc1ccc(-n2[nH]c(C)c(/C=C3/C=Nc4ccccc43)c2=O)cc1C | 4 | 3 | 15* | 0 | -2 | 2
Cn1c(=O)c(Nc2ccc(O)cc2)c2c3c(cccc31)C(=O)c1ccccc1-2 | 13 | 18 | -19 | 0 | 15 | 60*
COC(=O)[C@]12C[C@H](CC(=O)N3CCC(c4ccccc4)CC3)C(=O)N(Cc3ccco3)C1=C[C@H](C1CCCC1)O[C@@H]2C | . | -6 | . | . | -4 | .
Cc1ccc(-n2c(SCC(=O)Nc3ccc(Oc4ccccc4)cc3)nnc2-c2cccc(C)c2)cc1 | . | -2 | . | . | 4 | .
Nc1cc(Cl)ccc1C(=O)OCC(=O)NCc1cccs1 | . | 1 | 1 | 0 | 7 | 1
COc1ccc(Cn2cnc3c4cc(F)ccc4n(C)c3c2=O)cc1 | -3 | 7 | 15* | 0 | 10 | 4
Cc1ccc(NC(=O)c2ccc(N3C(=O)C4CC=C(Cl)CC4C3=O)cc2)cc1 (stereo not drawn) | 5 | 5 | 26* | 0 | 4 | 9
COc1ccc2ccccc2c1/C=N/NC(=O)c1sc(N)c(C#N)c1C | -8 | -14 | 17* | 0 | 1 | 6
CCOC(=O)c1cc(-c2csc(-c3cccc(Cl)c3)n2)on1 | 1 | 19 | 2 | 0 | 1 | .
CC(OC(=O)c1c2c(nc3ccccc13)/C(=C\c1ccc3c(c1)OCO3)CCC2)C(=O)Nc1ccc(S(N)(=O)=O)cc1 (stereo not drawn) | -12 | . | 22* | 0 | . | .
Cn1nc(-c2ccccn2)nc2c(=O)n(C)c(=O)nc1-2 | -4 | 9 | -2 | 0 | 4 | 54*
O=S1(=O)CC2SC(=S)N(c3ccccc3)C2C1 (stereo not drawn) | 1 | 5 | 0 | 0 | -8 | -10
O=C1C=C(N(CCO)Cc2ccccc2)c2ccccc2C1=O | -4 | . | 0 | 14* | . | -11
CC(C)(C)N1C(=O)c2ccc(C(=O)Nc3ccc(-c4nc5ccccc5[nH]4)cc3)cc2C1=O | 23 | -4 | 35* | 0 | 1 | 2
CCOC(=O)C1=C(COC(=O)Cc2c(F)cccc2Cl)NC(=O)NC1C (stereo not drawn) | . | 29 | -1 | 0 | 36* | 4
Cc1cccc(N2C(=O)N3[C@H](c4ccc(F)cc4)[C@@H]4C(=O)N(C5CCCCC5)C(=O)[C@@H]4[C@]3(Cc3ccc(Cl)cc3)C2=O)c1 | 1 | -5 | 0 | 1 | -5 | -12
Cc1cc(C)n(-c2ccc(C(=O)OCC(=O)NCc3ccco3)cc2)n1 | . | -1 | 21* | 0 | -1 | -1
SMILES | Hep lipid drop | NPR1 activator | NR3A LBD binder | aDG glyco act | NPR2 activator | JMJD2C inh
O=C(CN1C(=O)S/C(=C\C=C\c2ccccc2)C1=O)Nc1cccc(O)c1 | -6 | -2 | 27* | 0 | -4 | -2
O=C(Nc1ccccc1Oc1ccccc1)NC1CCCCN(Cc2cccc(Cl)c2)C1=O (stereo not drawn) | . | 6 | . | . | -2 | .
CCc1nc(Nc2cccc(O)c2)c2oc3ccccc3c2n1 | -7 | . | 21* | 0 | . | -4
[O-][n+]1c2ccccc2cc2ccccc21 | . | -3 | 46* | 1 | 3 | -2
CCN(CC)C(=O)CC[C@@H]1CC[C@]2(CCCN(Cc3ccncc3)C2)O1 | . | 0 | . | . | -1 | .
CCN(C[C@H]1N[C@@](C)(C(=O)OC)[C@H]2C(=O)N(Cc3ccccc3)C(=O)[C@@H]12)C(=O)c1ccccc1 | . | 4 | 1 | 0 | -1 | .
Nc1ccn([C@@H]2O[C@H](C(=O)N[C@H](Cc3ccccc3)C(=O)Nc3ccc4scnc4c3)[C@@H](O)[C@H]2O)c(=O)n1 | . | -1 | . | . | 4 | .
CCN1C(=O)c2cccc3c(NS(=O)(=O)c4ccc(NC(C)=O)cc4)ccc1c23 | . | -3 | -7 | 0 | 0 | 4
Oc1c(Cl)cc(Cl)cc1C1=NNC(c2ccc(Cl)cc2)C1 (stereo not drawn) | -24 | . | -1 | 0 | . | .
Cc1ccc(O)c(NC(=S)NC(=O)Cc2ccc(Cl)cc2)c1 | 7 | -5 | -7 | 0 | 0 | -8
Cc1c(/C=N/NC(=O)c2ccc(O)cc2)c2ccccn2c1C(=O)c1ccc(F)cc1 | -25 | -15 | 18* | 0 | -2 | 3
CNS(=O)(=O)c1cccc(C(=O)OCC(=O)c2ccc[nH]2)c1 | . | 0 | 39* | 0 | 2 | 1
COc1ccccc1C(=O)NNC(=O)CCC(=O)NCc1ccccc1 | 7 | 4 | 12* | 0 | 1 | -10
CC(=O)Oc1ccc(-c2csc(Nc3ccc(S(N)(=O)=O)cc3)n2)cc1 | 2 | -9 | 3 | 0 | -3 | -3
Cn1cccc1-c1cc(C(=O)N/N=C/c2ccc([N+](=O)[O-])cc2)[nH]n1 | -6 | -2 | 28* | 0 | 3 | -8
O=C(Cc1ccc(Cl)cc1)OCc1nnc(-c2ccccc2)o1 | 8 | -1 | 3 | 1 | -2 | -2
O=C(NC(=S)Nc1nc(-c2ccccc2)cs1)c1cncc(Br)c1 | . | 5 | 31* | 0 | 4 | -2
Cc1ccc(Cn2ncc3c(NN)ncnc32)cc1 | -2 | 3 | -1 | 0 | 1 | -1
